{"source": "paper PMC3334839", "about": "(The Journal of Neuroscience, 2012)", "key": {"[1]": {"tested_on": "native GlyRs in cultured spinal neurons", "test": "Whole-cell patch-clamp of Gly-activated current", "format": "cell-based, rat", "settings": "for average percent potentiation of IGly: concentration-response (Fig. 1E), EC2 Gly", "in_short": "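Spinal cords from postnatal day 0 rats, papain-dissociated (20 U/ml, 37°C, 40 min). Plated at 300,000 cells/ml on poly-d-lysine in MEM/10% FBS, cultured ≥10 d, washed 30 min in external solution. Whole-cell, −60 mV, 20–22°C.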"}, "α1β1 GlyRs": {"target": "α1β1 GlyRs (Homo sapiens, UniProt P23415)", "sequence (P23415 29-457)": "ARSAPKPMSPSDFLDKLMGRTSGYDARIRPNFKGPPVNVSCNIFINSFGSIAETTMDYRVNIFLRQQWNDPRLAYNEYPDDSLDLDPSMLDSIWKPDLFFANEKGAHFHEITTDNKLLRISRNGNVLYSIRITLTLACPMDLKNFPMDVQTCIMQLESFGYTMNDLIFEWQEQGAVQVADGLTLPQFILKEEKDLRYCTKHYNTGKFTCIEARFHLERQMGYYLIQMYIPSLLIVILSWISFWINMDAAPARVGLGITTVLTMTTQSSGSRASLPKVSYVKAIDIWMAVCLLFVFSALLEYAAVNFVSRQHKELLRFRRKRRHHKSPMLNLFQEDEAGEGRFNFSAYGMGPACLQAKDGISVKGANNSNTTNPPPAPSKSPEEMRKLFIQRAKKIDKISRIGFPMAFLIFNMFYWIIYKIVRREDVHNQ", "sequence (P48167 23-497 partner)": "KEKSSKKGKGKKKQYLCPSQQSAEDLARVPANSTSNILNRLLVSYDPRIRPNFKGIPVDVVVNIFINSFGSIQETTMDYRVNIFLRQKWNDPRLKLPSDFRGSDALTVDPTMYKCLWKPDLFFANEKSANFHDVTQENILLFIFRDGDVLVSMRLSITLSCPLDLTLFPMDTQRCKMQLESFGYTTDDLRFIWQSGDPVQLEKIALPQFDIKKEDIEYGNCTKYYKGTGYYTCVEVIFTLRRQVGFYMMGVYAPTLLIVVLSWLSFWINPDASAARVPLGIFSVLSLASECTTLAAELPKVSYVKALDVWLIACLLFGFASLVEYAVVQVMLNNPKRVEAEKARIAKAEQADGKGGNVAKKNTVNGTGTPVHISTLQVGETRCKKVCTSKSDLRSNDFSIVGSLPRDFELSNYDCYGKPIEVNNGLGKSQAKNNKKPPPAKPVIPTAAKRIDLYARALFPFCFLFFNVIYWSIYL", "format": "cell-based"}, "rat α2 GlyR": {"target": "T1, rat α2 GlyR (Rattus norvegicus, UniProt P22771)", "T1 sequence (P22771 28-452)": "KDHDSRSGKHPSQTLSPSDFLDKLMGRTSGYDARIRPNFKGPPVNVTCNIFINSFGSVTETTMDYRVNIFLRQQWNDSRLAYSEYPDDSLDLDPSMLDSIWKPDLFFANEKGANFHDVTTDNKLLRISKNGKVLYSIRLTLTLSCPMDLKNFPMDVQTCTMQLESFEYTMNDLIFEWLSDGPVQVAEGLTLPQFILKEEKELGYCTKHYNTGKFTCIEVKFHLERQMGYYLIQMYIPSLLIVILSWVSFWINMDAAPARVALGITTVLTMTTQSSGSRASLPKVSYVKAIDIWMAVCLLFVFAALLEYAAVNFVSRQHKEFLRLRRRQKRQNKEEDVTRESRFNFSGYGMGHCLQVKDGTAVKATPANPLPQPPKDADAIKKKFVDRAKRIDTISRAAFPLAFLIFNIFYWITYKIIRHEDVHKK", "test": "Whole-cell patch-clamp of IGly in HEK-293 cells expressing α2 GlyRs", "format": "cell-based", "settings": "10 μM AEA, 5 min sustained, EC2 Gly (20 μM), wild-type α2"}, "S307A mutant rat α3 GlyR": {"target": "T2, S307A mutant rat α3 GlyR (Rattus norvegicus, UniProt P24524, S329A)", "T2 sequence (P24524 34-464 S329A)": "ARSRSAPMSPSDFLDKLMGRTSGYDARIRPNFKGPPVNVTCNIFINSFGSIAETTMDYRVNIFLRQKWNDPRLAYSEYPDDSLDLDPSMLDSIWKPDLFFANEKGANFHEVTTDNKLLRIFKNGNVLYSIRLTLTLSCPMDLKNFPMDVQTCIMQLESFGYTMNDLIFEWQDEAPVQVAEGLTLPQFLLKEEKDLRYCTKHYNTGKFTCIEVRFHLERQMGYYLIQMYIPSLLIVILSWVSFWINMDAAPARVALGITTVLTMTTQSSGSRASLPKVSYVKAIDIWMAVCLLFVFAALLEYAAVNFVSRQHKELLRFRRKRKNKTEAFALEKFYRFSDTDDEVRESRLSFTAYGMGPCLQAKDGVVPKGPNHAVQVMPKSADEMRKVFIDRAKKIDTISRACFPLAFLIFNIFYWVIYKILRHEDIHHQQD", "test": "Whole-cell patch-clamp of IGly in HEK-293 cells expressing S307A mutant α3 GlyRs", "format": "cell-based", "settings": "10 μM AEA, 5 min sustained, EC2 Gly (100 μM)"}, "[2]": {"target": "T3, G254A mutant human α1 GlyR (Homo sapiens, UniProt P23415, G282A)", "T3 sequence (P23415 29-457 G282A)": "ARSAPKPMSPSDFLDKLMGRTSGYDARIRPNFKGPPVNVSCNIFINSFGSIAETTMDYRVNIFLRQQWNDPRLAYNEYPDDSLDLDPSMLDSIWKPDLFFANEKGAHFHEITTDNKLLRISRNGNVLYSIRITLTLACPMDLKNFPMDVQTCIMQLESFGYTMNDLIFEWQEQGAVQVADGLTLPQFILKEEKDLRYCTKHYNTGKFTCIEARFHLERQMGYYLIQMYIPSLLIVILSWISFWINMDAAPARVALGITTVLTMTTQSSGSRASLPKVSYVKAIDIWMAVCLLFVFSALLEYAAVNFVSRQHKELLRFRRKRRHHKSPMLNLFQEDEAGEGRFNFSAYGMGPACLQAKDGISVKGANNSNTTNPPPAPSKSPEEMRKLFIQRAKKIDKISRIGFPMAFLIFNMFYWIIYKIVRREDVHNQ", "test": "Whole-cell patch-clamp of IGly in HEK-293 cells expressing G254A mutant α1 GlyRs", "format": "cell-based", "settings": "AEA 5 min sustained incubation"}, "human 5-HT3A receptor": {"target": "T4, human 5-HT3A receptor (Homo sapiens, UniProt P46098)", "T4 sequence (P46098 24-478)": "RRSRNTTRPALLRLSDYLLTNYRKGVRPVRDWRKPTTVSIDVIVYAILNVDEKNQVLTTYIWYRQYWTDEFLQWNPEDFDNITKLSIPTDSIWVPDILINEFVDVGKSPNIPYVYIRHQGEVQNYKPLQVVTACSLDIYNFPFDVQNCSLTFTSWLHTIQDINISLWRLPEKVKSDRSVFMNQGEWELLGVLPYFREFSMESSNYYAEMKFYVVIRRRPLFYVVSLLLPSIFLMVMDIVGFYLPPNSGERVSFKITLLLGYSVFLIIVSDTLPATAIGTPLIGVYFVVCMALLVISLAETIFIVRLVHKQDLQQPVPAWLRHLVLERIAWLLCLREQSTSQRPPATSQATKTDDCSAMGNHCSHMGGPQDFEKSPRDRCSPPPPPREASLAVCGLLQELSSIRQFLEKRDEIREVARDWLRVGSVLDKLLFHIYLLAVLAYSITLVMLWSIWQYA", "format": "cell-based", "in_short": "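Human 5-HT3A receptors (wild-type or point mutant made by site-directed mutagenesis) transfected into HEK-293 cells. Cells recorded 2 d later, trypsin/EDTA-treated 2 h before, lifted, superfused with HEPES-buffered saline (pH 7.4). Whole-cell, CsCl pipette, −60 mV, 20–22°C. 5-HT 30 μM pulses before, during and after continuous 5 min test compound (0.1 μM) incubation; 5–7 cells, mean ± SE.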"}, "CB1 receptors": {"target": "CB1 receptors", "settings": "read-out: binding affinity (Ki) for CB1 receptors; ref Pertwee, 2000; cited from earlier work"}, "CB2 receptors": {"target": "CB2 receptors", "settings": "read-out: binding affinity (Ki) for CB2 receptors; ref Pertwee, 2000; cited from earlier work"}}}
{"compound": "CCCCC/C=C\\C/C=C\\C/C=C\\C/C=C\\CCCC(=O)NCCO", "note": "[AEA, anandamide]", "values": [{"measurement": "time to maximal potentiation of IGly", "setting": "[1]; 1 μM AEA sustained application", "result": 5, "unit": "min"}, {"measurement": "average percentage potentiation of IGly", "setting": "[1]; 1 μM AEA, 5 min sustained application, EC2 Gly (Fig. 1C)", "result": "86 ± 24", "unit": "%"}, {"measurement": "percentage potentiation of IGly, initial value", "setting": "[1]; 1 μM AEA, after 1 min of AEA exposure, neurons", "result": "6 ± 6", "unit": "%"}, {"measurement": "average percent potentiation of IGly", "setting": "[1]; 1 μM AEA", "result": "79 ± 19", "unit": "%"}, {"measurement": "average percent potentiation of IGly", "setting": "[1]; 3 μM AEA", "result": "236 ± 52", "unit": "%"}, {"measurement": "average percent potentiation of IGly", "setting": "[1]; 10 μM AEA", "result": "636 ± 87", "unit": "%"}, {"measurement": "average percent potentiation of IGly", "setting": "[1]; 30 μM AEA", "result": "800 ± 71", "unit": "%"}, {"measurement": "time to maximal potentiation of IGly", "setting": "α1β1 GlyRs; 1 μM AEA sustained application, α1β1 heteromeric", "result": 5, "unit": "min"}, {"measurement": "average percentage potentiation of IGly", "setting": "α1β1 GlyRs; 1 μM AEA, 5 min sustained application, EC2 Gly, α1β1 (Fig. 1C)", "result": "85 ± 12", "unit": "%"}, {"measurement": "average percentage potentiation of IGly", "setting": "rat α2 GlyR", "result": "127 ± 37", "unit": "%"}, {"measurement": "AEA-induced potentiation of IGly", "setting": "S307A mutant rat α3 GlyR", "result": "249 ± 48", "unit": "%"}, {"measurement": "AEA-induced potentiation of IGly", "setting": "[2]", "result": "597 ± 77", "unit": "%"}, {"measurement": "effect on 5-HT-activated current", "setting": "human 5-HT3A receptor; 0.1 μM AEA for 5 min, 5-HT 30 μM, wild-type", "result": "gradually developing inhibition"}, {"measurement": "time to maximal inhibition of I5-HT", "setting": "human 5-HT3A receptor; continuous exposure to 0.1 μM AEA", "result": 5, "unit": "min"}, {"measurement": "Ki", "setting": "CB1 receptors", "result": "61 to 543", "unit": "nM"}, {"measurement": "Ki", "setting": "CB2 receptors", "result": "279 to 1940", "unit": "nM"}]}
